Activity calls are given as the source filed them. The rule behind the calls is not given here.
Key:
[1] = test system: Saccharomyces cerevisiae; test: Inhibition of TIM16-mediated Saccharomyces cerevisiae J47D proliferation in log phase at 100 uM measured for every 30 mins
Method in brief: (§1)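 Log-phase S. cerevisiae J47D plated at 1.5 × 10⁴ cells/well in YEPD. Compounds in DMSO added across 0–1 mM, triplicate wells, 1% final DMSO. Cultured at 30 °C with OD600 read every 30 min. n = 3; each experiment done at least twice independently.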

[2] = test system: Saccharomyces cerevisiae; test: Inhibition of TIM16-mediated Saccharomyces cerevisiae J47D proliferation in log phase at 10 uM measured for every 30 mins; method in brief: as §1
[3] = test system: Saccharomyces cerevisiae; test: Inhibition of TIM16-mediated Saccharomyces cerevisiae J47D proliferation in log phase at 1 mM measured for every 30 mins; method in brief: as §1
[4] = test system: Saccharomyces cerevisiae; test: Inhibition of TIM16-mediated Saccharomyces cerevisiae J47D proliferation in log phase at 1 uM measured for every 30 mins; method in brief: as §1
[5] = Solubility of the compound at 1 mM; type: physicochemical; details: 1000 µM
[6] = Binding affinity to Saccharomyces cerevisiae Magmas by fluorometric titration
Method in brief: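 Intrinsic Trp/Tyr fluorescence of yeast Magmas (3 µM, unit as printed) in 50 mM Bis–Tris pH 7.1, 25 °C. Excitation 295 nm, emission read at 365 nm. Ligand titrated from 0 to […] using freshly made stock. Dilution kept ≤10% and corrected for. Kd obtained by fitting intensity versus total ligand concentration to a single-site binding equation.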

[7] = test system: Saccharomyces cerevisiae; test: Inhibition of Saccharomyces cerevisiae TIM16 N84T mutant-mediated proliferation up to 60 mins
Method in brief: (§2)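 Yeast whose wild-type TIM16 plasmid was lost on FOA selection, carrying plasmid-borne Tim16 N84T or A104S mutants, cultured in YEPD at 30 °C. Compound added at graded concentrations in DMSO (1% final), triplicate wells. OD600 read every 30 min; compared with the wild-type plasmid strain.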

[8] = test system: T1, Saccharomyces cerevisiae [A104S]; test: Inhibition of Saccharomyces cerevisiae TIM16 A104S mutant-mediated proliferation up to 60 mins; method in brief: as §2
T1 sequence (whole entry): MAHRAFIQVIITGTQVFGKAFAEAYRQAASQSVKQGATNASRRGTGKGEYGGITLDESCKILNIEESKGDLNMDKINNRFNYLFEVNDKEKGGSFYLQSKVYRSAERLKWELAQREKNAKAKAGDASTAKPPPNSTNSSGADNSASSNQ

**Q.** With `O=[N+]([O-])c1ccc2c(c1)C=CC(c1ccccc1)O2` (stereo not drawn) as the compound, how does the inhibition [1] read?
**A.** Its inhibition is “inactive”.

**Q.** What about the inhibition [2] of the same compound?
**A.** The inhibition was “inactive”.

**Q.** What about the inhibition [3] of the same compound?
**A.** The inhibition was “inactive”.

**Q.** What about the inhibition [4] of the same compound?
**A.** The inhibition was “inactive”.

**Q.** Which results are given for `Brc1ccc2c(c1)C=CC(c1ccccc1)O2` (stereo not drawn)?
**A.** inhibition [1]: Active; inhibition [2]: Active; inhibition [3]: Active; inhibition [4]: inactive

**Q.** Which inhibition [1] does the source give for `CCCCCCCCC1C=Cc2cc([N+](=O)[O-])ccc2O1` (stereo not drawn) here?
**A.** The inhibition was “Active”.

**Q.** And the inhibition [2]?
**A.** The inhibition was “inactive”.

**Q.** And the inhibition [4]?
**A.** Its inhibition is “inactive”.

**Q.** What about the solubility [5] of the same compound?
**A.** Its solubility is “Insoluble”.

**Q.** With `Clc1ccc2c(c1)C=CC(c1ccccc1)O2` (stereo not drawn) as the compound, how does the inhibition [1] read?
**A.** The inhibition was “Active”.

**Q.** What about the inhibition [2] of the same compound?
**A.** Its inhibition is “inactive”.

**Q.** What about the inhibition [4] of the same compound?
**A.** Its inhibition is “inactive”.

**Q.** And the solubility [5]?
**A.** Its solubility is “Insoluble”.

**Q.** With `CCC1=C(C)/C(=C/c2ccc(C(=O)NC(=N)N)cc2)CCC1(C)C` as the compound, how does the Kd [6] read?
**A.** The Kd was 33.5 µM.

**Q.** And the inhibition [1]?
**A.** Its inhibition is “Active”.

**Q.** And the inhibition [2]?
**A.** The inhibition was “Active”.

**Q.** What about the inhibition [3] of the same compound?
**A.** The inhibition was “Active”.

**Q.** What about the inhibition [4] of the same compound?
**A.** The inhibition was “inactive”.

**Q.** And the inhibition [7]?
**A.** Its inhibition is “inactive”.

**Q.** And the inhibition [8]?
**A.** Its inhibition is “Active”.
